Measured values as given in ChEMBL document CHEMBL5352501, “Catalytic Degraders Effectively Address Kinase Site Mutations in EML4-ALK Oncogenic Fusions” (J Med Chem, 2023).
Converted amounts (≈) assume the structure as drawn. One block for each molecule: values may come before it.

How the values were obtained:
[1] = Microsomal stability in human liver microsomes assessed as intrinsic clearance at 1 uM and measured upto 60 mins in presence of NADPH by LC-MS/MSC analysis; type: ADME, Microsome; settings: read-out: CLH
Erythrocyte [2] = experiment: Hemolytic activity in mouse RBC assessed as hemolysis incubated for 45 mins by absorbance based microplate reader analysis; type: toxicity, cell-based; settings: 0.75 h
Erythrocyte [3] = experiment: Hemolytic activity in human RBC assessed as hemolysis incubated for 45 mins by absorbance based microplate reader analysis; type: toxicity, cell-based; settings: 0.75 h
[4] = Oral bioavailability in C57BL/J6 mouse at 10 mg/kg and measured upto 24 hrs by LC-MS/MS analysis; type: ADME, organism-based; settings: in vivo
Summary of the method: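 Mouse PK was run with both oral and intravenous dosing, with 10 mg/kg as the study dose. Oral bioavailability was derived from comparing the two routes.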

[5] = Microsomal stability in human liver microsomes at 1 uM measured upto 60 mins in presence of NADPH by LC-MS/MSC analysis; type: ADME, Microsome; settings: 1 h
[6] = Solubility of the compound in FeSSIF at pH 5.0 incubated for 24 hrs under shaking condition by UPLC-UV/HPLC-UV analysis; type: physicochemical
BaF3 [7] = experiment: Antiproliferative activity against mouse Ba/F3 cells stably expressing HiBiT-tagged EML4-ALK variant 3 C1156Y mutant assessed as cell growth inhibition incubated for 72 hrs by CellTiter-Glo assay; type: functional
Summary of the method: (§1)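 Ba/F3 cells stably expressing HiBiT-tagged EML4-ALK v3 (wild type or the named kinase-site mutant) were treated with compound for 72 h. Growth inhibition was reported as log GI50.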

BaF3 [8] = type: functional; settings: Mus musculus, time 72 hrs, read-out: pGI50 (converted)
BaF3 [9] = type: functional; settings: Mus musculus, time 72 hrs
BaF3 [10] = experiment: Antiproliferative activity against mouse Ba/F3 cells stably expressing HiBiT-tagged wild type EML4-ALK variant 3 assessed as cell growth inhibition incubated for 72 hrs by CellTiter-Glo assay; type: functional; summary of the method: as §1
BaF3 [11] = experiment: Antiproliferative activity against mouse Ba/F3 cells stably expressing HiBiT-tagged EML4-ALK variant 3 G1202R mutant assessed as cell growth inhibition incubated for 72 hrs by CellTiter-Glo assay; type: functional; summary of the method: as §1

SMILES: CCc1cc2c(cc1N1CCN(CC3CN(c4ccc5c(c4)C(=O)N(C4CCC(=O)NC4=O)C5=O)C3)CC1)C(C)(C)c1[nH]c3cc(C#N)ccc3c1C2=O (stereo not given)
F [4]: 48% | Stability [5]: Stable

SMILES: COc1cc(CCNCCCCCC#Cc2cccc3c2CN(C2CCC(=O)NC2=O)C3=O)c(C)cc1Nc1ncc(Cl)c(Nc2ccccc2S(=O)(=O)C(C)C)n1 (stereo not given)
solubility thermodynamic at 24 h [6]: 686 µM (≈ 567 µg/mL) | microsomal CLint at 1 µM [1]: 39 µL/min/mg | F [4]: 0.2% | Activity (Erythrocyte [2]): Toxic | Activity (Erythrocyte [3]): Toxic

SMILES: COc1cc(CCNCCCCCC#Cc2cccc3c2C(=O)N(C2CCC(=O)NC2=O)C3=O)c(C)cc1Nc1ncc(Cl)c(Nc2ccccc2S(=O)(=O)C(C)C)n1 (stereo not given)
microsomal CLint at 1 µM [1]: 59 µL/min/mg | Activity (Erythrocyte [2]): Toxic | Activity (Erythrocyte [3]): Toxic

SMILES: CCc1cc2c(cc1N1CCC(N3CCOCC3)CC1)C(C)(C)c1[nH]c3cc(C#N)ccc3c1C2=O [ALECTINIB]
GI50 (BaF3 [7]): 79.4 nM | GI50 (BaF3 [8]): 501 nM | GI50 (BaF3 [9]): 79.4 nM | GI50 (BaF3 [10]): 12.6 nM | GI50 (BaF3 [11]): 398 nM

More lines, main results first:

microsomal CLint at 1 µM [1]: 5.4 µL/min/mg
SMILES: COc1cc(C2CCN(CCCCCC#Cc3cccc4c3CN(C3CCC(=O)NC3=O)C4=O)CC2)c(C)cc1Nc1ncc(Cl)c(Nc2ccccc2S(=O)(=O)C(C)C)n1 (stereo not given)
Activity (Erythrocyte [2]): Toxic | Activity (Erythrocyte [3]): Toxic

GI50 (BaF3 [7]): 39.8 nM | GI50 (BaF3 [8]): 126 nM | GI50 (BaF3 [9]): 15.8 nM | GI50 (BaF3 [10]): 15.8 nM | GI50 (BaF3 [11]): 126 nM
SMILES: COc1cc(C2CCN(CC3CN(c4ccc5c(c4)C(=O)N(C4CCC(=O)N(C)C4=O)C5=O)C3)CC2)c(C)cc1Nc1ncc(Cl)c(Nc2ccccc2S(=O)(=O)C(C)C)n1 (stereo not given)

microsomal CLint at 1 µM [1]: 25.2 µL/min/mg
SMILES: COc1cc(C2CCN(CC3CN(c4ccc5c(c4)CN(C4CCC(=O)NC4=O)C5=O)C3)CC2)c(C)cc1Nc1ncc(Cl)c(Nc2ccccc2S(=O)(=O)C(C)C)n1 (stereo not given)

microsomal CLint at 1 µM [1]: 14.8 µL/min/mg
SMILES: COc1cc(C2CCN(CC#Cc3ccc4c(c3)CN(C3CCC(=O)NC3=O)C4=O)CC2)c(C)cc1Nc1ncc(Cl)c(Nc2ccccc2S(=O)(=O)C(C)C)n1 (stereo not given)
